Screening data: PubChem, several laboratories
An excerpt weighted towards active compounds, which were near 1.3% of everything screened.
NTR1 ag = activates human neurotensin receptor 1. P30989. NTR1-U2OS beta-arrestin-GFP spot imaging, agonist mode. activation, % at 20 µM. hit rate 0.17% among 330,000;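 active means activation at or above 40% of the spot to cytoplasm intensity ratio, with at least 20 cells analyzed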;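 further: 0% = DMSO without peptide and 100% = 100 nM NTR1 peptide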
Arrestin-AP2 inh = blocks beta-arrestin peptide binding to AP2 adaptin. FITC-arrestin peptide / GST-AP2 beads, flow cytometry; AP2 beta2 appendage carries R879A mutation. inhibition, % at 10 µM. hit rate 0.31% among 340,000;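 active means inhibition above a set limit, near 3 SD of compounds lacking own fluorescence, cut at about 54% in these data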;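 further: plate controls were DMSO wells for no effect and 5 µM unlabelled arrestin peptide for full effect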
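test system = AP2 appendage R879A on GSH beads | buffer or medium = PBS plus Tween 20 (0.05%) and BSA (0.1%) | incubation = 12 min plus 1 h, RT | detection = bead flow cytometry, FITC channel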
PLC-gamma1 inh = inhibitors of human phospholipase C gamma1. AID 720700. purified PLC-gamma1, fluorogenic substrate, fluorescence. inhibition, % at 12.2 µM. P19174. hit rate 0.84% among 370,000; in the data active means inhibition above about 9.5%
PLCb3 inh = PLC-beta3 (human) inhibition, primary screen; hit rate 0.18% among 370,000; Purified PLC-beta3, fluorogenic substrate, fluorescence; inhibition, % at 12.2 µM; in the data active means inhibition above about 11%;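 further: 0% = median of compound wells on plate and 100% = full blocker control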
NTR1 ag confirm = confirmation of agonists of human NTR1. shares compounds with NTR1 ag. NTR1-U2OS beta-arrestin-GFP translocation imaging. activation, % at 20 µM. hit rate 38% among 480. AID 504550;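 active means mean activation at 20 µM of at least 40%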;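 further: 0% = DMSO without peptide and 100% = 100 nM NTR1 peptide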
The depositor's hits bear a star; i = inactive; · = no result given.

SMILES	NTR1 ag	Arrestin-AP2 inh	PLC-gamma1 inh	PLCb3 inh	others
O=C(CN1CCC(NC(=O)Nc2ccc(Cl)cc2)CC1)Nc1ccc2c(c1)OCCO2	·	·	1.7	1.3
O=C1CCC[C@H]2Cc3nc4ccccc4cc3C[C@]23CCCN13	·	·	-2.6	-4.7
Cc1ccc(OCCCC(=O)NNC(=O)c2ccncc2)cc1	-0.5	7.9	1.5	-4.1
COc1ccc(OCC(=O)OCC(=O)NC2CCCC2)cc1	-0.4	-4.9	1.5	-2.6
O=C(Cn1cc(/C=C\[N+](=O)[O-])c2ccccc21)Nc1ccccc1	47.2*	14.5	2.1	-5.4
COc1cccc([C@@H]2NC(=O)C/C=C/[C@H](C)[C@H](c3cccc(OC)c3)NC(=O)C/C=C/[C@@H]2C)c1	·	·	-0.4	1.6
N#C/C(=C\c1c[nH]c2ccc(Br)cc12)c1ccccn1	51.0*	8.9	-4.3	-9.9
CCOC(=O)c1c(NC(C)=O)sc2c(OCC(O)CN(CC)CC)c(Br)ccc12 (stereo not drawn)	53.1*	17.0	-15.2	-19.7	NTR1 ag confirm=46.7*
COCC(=O)N(Cc1ccccc1)c1ccccc1C(=O)Nc1cc(OC)ccc1OC	·	·	-2.3	0.1
COC(=O)c1cc(=O)n(Cc2cccs2)c(=Nc2ccc(F)cc2)s1	41.7*	6.9	1.4	-0.1	NTR1 ag confirm=36.1
O=C(N/N=C/c1c[nH]c2ccccc12)C1CC1(c1ccccc1)c1ccccc1 (stereo not drawn)	54.2*	8.3	4.7	-2.6	NTR1 ag confirm=40.7*
Cc1ccc(OCC(=O)NNc2c3ccccc3nc3ccccc23)cc1	47.4*	39.2	-59.6	-71.9	NTR1 ag confirm=20.3
COCCCN1C(=O)[C@H](CC(=O)NCc2cccs2)[C@]2(C(=O)OC)CCCCC=C12	·	·	-1.9	2.9
Cc1sc2nc(CSCC(=O)NC(C)(C)C)[nH]c(=O)c2c1C	1.7	54.7*	-10.0	-20.4
CCN(CC)c1ccc(NC2=C(Cl)C(=O)c3ccccc3C2=O)cc1	·	54.6*	·	·
O=C(/C=C/c1cccc(OCc2ccccc2)c1)c1cccnc1	54.4*	0.7	-2.4	0.4	NTR1 ag confirm=1.6
CCCOc1ccc(C(=O)c2ccccc2C(=O)OC2CCOC2=O)cc1OCCC (stereo not drawn)	44.5*	1.0	-2.1	-10.4	NTR1 ag confirm=46.5*
C[C@@H]1COc2cccc(N3CCSCC3)c2S(=O)(=O)N1C	·	·	0.8	-0.5
C[C@H]1CN([C@@H](C)CO)C(=O)c2cccc(NC(=O)Nc3ccc(C(F)(F)F)cc3)c2O[C@H]1CN(C)C	2.3	-4.0	1.3	4.0
CCNC(=S)NNC(=O)CSc1nnc(SCc2cccc3ccccc23)s1	·	·	-0.9	-1.6
CC(C)Cn1c(O)c(/C=C2\C=NN=C2c2ccccc2)sc1=S	59.1*	-3.4	1.6	-0.6	NTR1 ag confirm=60.8*
COc1ccc(OC)c(CN2CCN(C(=O)c3cccc4ccccc34)CC2)c1	0.9	9.2	12.6*	2.6
O=C(NC1CCCCC1)C(c1cccs1)N(C(=O)c1ccccn1)c1ccccc1 (stereo not drawn)	0.8	-7.1	1.8	1.6
COC(=O)[C@]12C[C@H](CC(=O)N3CCC(c4ccccc4)CC3)C(=O)N(Cc3ccco3)C1=C[C@H](C(C)C)O[C@@H]2C1CC1	·	·	2.6	1.6
O=C(c1ccc(CSc2nc3ccncc3[nH]2)cc1)N1CCCCCC1	2.3	-13.6	1.6	-4.0
SMILES	NTR1 ag	Arrestin-AP2 inh	PLC-gamma1 inh	PLCb3 inh	others
C[C@H](c1ccccc1)N1C[C@@H](COCc2ccccc2)Oc2cccc(Oc3ccc(C(C)(C)C)cc3)c2S1(=O)=O	·	·	-1.1	-0.7
COc1ccc(C(=O)n2nc(-c3ccco3)nc2N)cc1	52.4*	-2.6	3.1	-1.5	NTR1 ag confirm=4.7
Cn1c(CNc2cccc(Cl)c2)nnc1SCC(=O)OC1CCCCC1	-1.0	-2.3	-1.2	-3.7
COC(=O)[C@]12C[C@H](CC(=O)NCc3cccc(C(F)(F)F)c3)C(=O)N(CCc3ccc(OC)c(OC)c3)C1=C[C@H](C1CCCC1)O[C@@H]2C	·	·	0.6	0.1
COC(=O)c1cc(=O)n(-c2ccc(F)cc2)c(=Nc2ccc(F)cc2)s1	50.1*	9.6	-0.6	-0.2	NTR1 ag confirm=51.7*
O=C1c2cccc(OCc3ccc(F)cc3)c2CCN1Cc1ccc(F)cc1	1.0	-4.3	11.3*	4.5
C[C@H](O)[C@@H]1CN2CCc3c([nH]c4ccccc34)[C@@H]2C[C@@H]1N(C)CC1CCCCC1	·	·	2.3	4.5
O=C(Nc1ccc(Oc2ccccc2)cc1)c1csc([C@@H]2O[C@H](CO)[C@H](O)[C@H](O)[C@H]2O)n1	·	·	9.7*	3.6
